We go through 25 compounds from PubChem BioAssay AID623993 (Broad Institute, 2012).

Activity calls are given as the source filed them.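 How the source made its calls: active means inhibitor whose fitted half-maximal dose is at most twice the top valid tested dose; inconclusive means flat curve with partial inhibition, or poor fit; inactive means signal rising, flat near zero, or weaker potency.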 A value given as a limit tells only on which side of the number the result lay.

One test concerns the target PvdQ acyl-homoserine lactone acylase (Pseudomonas aeruginosa LESB58). In words: PvdQ acylase inhibitors, dose response, biochemical, 4-MU laurate fluorescence, dry powder, set 4 (AID 623993). The following applies: purified PvdQ, 4-MU laurate hydrolysis fluorescence. The procedure, abridged: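 test system = purified P. aeruginosa PvdQ | timing = 30 min enzyme–compound preincubation, then 60 min substrate reaction, room temperature | detection = fluorescence, ex 303–367 nm, em 440–460 nm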
In the case of `N#CC(c1ccc(Cl)cc1)c1cccc(Cl)n1` (stereo not given), the AC50 is 49.1 nM.
Same read-out and setting: as for `COCCC(C#N)c1ccc(F)cc1` (stereo not given), the figure is 530 nM; as for `N#CC(c1ccc(C(F)(F)F)c(Cl)n1)c1ccccc1OC(F)(F)F` (stereo not given), 15200 nM; as for `N#CC(c1ccc(Cl)cc1)c1ccccn1` (stereo not given), 212 nM.
As for `N#CC(c1ccc(Cl)cc1)N1CCCC1` (stereo not given), the AC50 is 786 nM.
On to `N#CC1c2ccc(Cl)cc2CCc2cccnc21` (stereo not given), for which the half-maximal activity concentration (AC50) is 3510 nM.
As for `N#CC(c1ccc(Cl)cc1)c1ncccc1Cl` (stereo not given), the AC50 was 3.01 nM.
Consider `CCCCC(c1ccc(Cl)cc1)c1nn[nH]n1` (stereo not given), for which the AC50 is 3530 nM.
Consider `COCCC(C#N)c1ccc(Cl)cc1` (stereo not given), for which the half-maximal activity concentration (AC50) was 3470 nM.
On the same count and under the same terms, as for `CCCCC(C#N)c1ccc(F)cc1` (stereo not given), the figure is 412 nM; as for `CN(C)CCCC(C#N)c1ccc(Cl)cc1` (stereo not given), 14500 nM.
As for `N#CC(c1cccc(C(F)(F)F)n1)c1ccc(Cl)cc1F` (stereo not given), the concentration at half-maximal activity (AC50) is < 3 nM.
Consider `N#Cc1cccc(C(C#N)c2ccc(F)cc2)n1` (stereo not given), for which the concentration at half-maximal activity (AC50) is 140 nM.
For `CCCCC(C#N)c1ccc(Cl)cn1` (stereo not given), the AC50 is 1630 nM.
The same measure, in the same setting: as for `N#CC(c1ccc(F)cc1)c1cccc(C(F)(F)F)n1` (stereo not given), the figure is < 3 nM.
`COCCOCCC(C#N)c1ccc(F)cc1` (stereo not given): the AC50 was 177 nM.
For the compound `N#CC(c1ccc(F)cc1)c1cccc(Cl)n1` (stereo not given), the AC50 was 108 nM.
As for `N#CC(c1cccc(Cl)n1)c1ccc(Cl)cc1F` (stereo not given), the AC50 was 7.66 nM.
The same measure, in the same setting: as for `CCCCC(C#N)c1ccc(Cl)cc1` (stereo not given), the figure is 412 nM.
Consider `CN(C)CCCC(C#N)c1ccc(F)cc1` (stereo not given), for which the concentration at half-maximal activity (AC50) is 273 nM.
With `COCCOCCC(C#N)c1ccc(Cl)cc1` (stereo not given), the half-maximal activity concentration (AC50) was 7070 nM.
As to `N#CC(c1ccc(Cl)cc1)c1cccc(C(F)(F)F)n1` (stereo not given), the AC50 is 23.6 nM.

Staying with this test, now noted: purified PvdQ, 4-MU laurate hydrolysis fluorescence; at 19.5 µM (top of the series).
As for `COCCNC(C#N)c1ccc(Cl)cc1` (stereo not given), the “activity change, negative = inhibition” value is “inactive”.
The same measure, in the same setting: as for `Clc1ccc(C(c2cccc(Cl)n2)c2nn[nH]n2)cc1` (stereo not given), the entry is “inactive”.
In the case of `CCCCC(C#N)c1ccccn1` (stereo not given), the “activity change, negative = inhibition” value is “inactive”.
